Screens from PubChem.
INS-1E ATP HTS = rescue of cytokine-induced death in INS-1E beta cells. INS-1E cytokine-induced death, ATP luminescence, 48 h; normalised: neutral wells 0, positive control 100. protection from cytokine-induced ATP loss, % at 10 µM. 20,000 compounds, 0.1% hits. AID 488910;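 active = mean replicate protection from cytokine-induced ATP loss at least 50% and at least 75% of replicates each reaching 50%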
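Assay system: INS-1E rat cells / Quantity: 8000 cells per well / Medium: RPMI without phenol red, 5% FBS / Probe or stimulus: three-cytokine cocktail (IFN-γ, TNF-α, IL-1β) / Dosing: one compound concentration, pin transfer / Timing: 48 h co-treatment, 10 min post-lysis read / Technique: CellTiter-Glo luminescence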
T cruzi intra = intracellular Trypanosoma cruzi inhibition. intracellular Trypanosoma cruzi in host cells, plate reader. activity score (inhibition), % at 5.01 µM. 22,000 compounds, 4.9% hits; in the data active = activity score above about 55%;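 also: parasites and compound incubated about four days before reading; 0% = median of neutral control wells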
A1 apoptosis 2 = blocks A1, raising caspase activity. AID 2465. 24,000 tested, under 10 active. caspase activation, % (no concentration beside the values). MEF A1-2A-BIM cells, caspase-Glo luminescence, 3 h; percent of clofoctol response, DMSO zero; in the data active = caspase activation above about 5.9%
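System: mouse embryonic fibroblasts co-expressing A1 and BIM (A1-2A-BIM), primed for A1 dependence; amount: 2500 cells/well; doses: 50 nL pinned compound; schedule: cells settled overnight, compound exposure 3 h at 37 °C, 5% CO2; detection: Caspase-Glo 3/7 luminescence, 1 h at room temperature; read-out: Caspase-3/7 activation, seen as rise in luminescence signal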
* = called active by the depositor; x = no result given. This excerpt belongs to a sample that is enriched for hits.

SMILES	INS-1E ATP HTS	T cruzi intra	A1 apoptosis 2
C[C@H]1CN([C@@H](C)CO)C(=O)c2cccc(NS(=O)(=O)c3ccc(Cl)cc3)c2O[C@H]1CN(C)Cc1ccc(C(=O)Nc2ccccc2N)cc1	8	60*	0
COc1ccccc1CN1C(=O)c2ccccc2[C@](Cc2ccccc2I)(C(=O)NCC(C)C)[C@@H]1c1ccc(CO)cc1	x	x	-1
CC(C)NC(=O)N(C)C[C@@H]1OCCCC[C@@H](C)Oc2ccc(NC(=O)NC3CCCCC3)cc2C(=O)N([C@H](C)CO)C[C@@H]1C	25	-41	-1
COC(=O)CCCCCCC(=O)N/N=C/c1ccc(OC)c(Br)c1	-5	2	0
C[C@@H]1CN([C@H](C)CO)C(=O)Cc2cc(NS(C)(=O)=O)ccc2O[C@@H]1CN(C)CC1CCCCC1	8	1	-1
C[C@@H]1CN([C@H](C)CO)C(=O)c2cccc(NC(=O)c3nc4ccccc4s3)c2O[C@H]1CN(C)CC1CCCCC1	-8	58*	0
C[C@H]1CN([C@@H](C)CO)C(=O)Cc2cc(NC(=O)Cc3cn(C)c4ccccc34)ccc2O[C@H]1CN(C)Cc1ccc(Oc2ccccc2)cc1	-43	59*	-1
C[C@@H]1CN([C@H](C)CO)C(=O)c2cccc(NC(=O)c3nc4ccccc4s3)c2O[C@H]1CN(C)Cc1ccc(-c2ccccc2)cc1	-20	47	-2
C[C@H](CO)N1C[C@H](C)[C@@H](CN(C)Cc2ccc(C(F)(F)F)cc2)Oc2ccc(NC(=O)Cc3cn(C)c4ccccc34)cc2CC1=O	x	x	0
C[C@@H]1CN([C@H](C)CO)C(=O)Cc2cc(NC(=O)Nc3ccc4c(c3)OCO4)ccc2O[C@@H]1CN(C)Cc1ccc(C(F)(F)F)cc1	-25	76*	x
C[C@@H]1CN([C@@H](C)CO)C(=O)c2cccc(NC(=O)Nc3ccccc3)c2O[C@@H]1CN(C)Cc1ccc(C(=O)Nc2ccccc2N)cc1	46	66*	x
O=C1O[C@H](c2ccccc2)[C@H](c2ccccc2)N2[C@H]1[C@@H](C(=O)N1CCN(c3ncccn3)CC1)[C@]1(C(=O)Nc3ccccc31)[C@H]2c1ccccc1OCCO	x	x	-1
CN(C)CCCOc1ccc(/C=N/NC(=O)c2ccccc2O)cc1	-3	26	-2
C[C@H](CO)N1C[C@H](C)[C@@H](CN(C)Cc2ccc(C(F)(F)F)cc2)Oc2ccc(NC(=O)Nc3ccc(F)cc3)cc2C1=O	-62	12	0
O=C(N/N=C/c1cccnc1Cl)c1ccccc1O	-31	0	x
C[C@@H]1CN([C@@H](C)CO)C(=O)c2cccc(NC(=O)NC3CCCCC3)c2O[C@H]1CN(C)Cc1ccc(Cl)c(Cl)c1	-5	62*	x
C[C@H]1CN([C@@H](C)CO)C(=O)c2cccc(NS(C)(=O)=O)c2O[C@H]1CN(C)Cc1ccccc1	-6	-8	1
C[C@@H]1CN([C@@H](C)CO)C(=O)Cc2cc(NC(=O)Nc3ccccc3)ccc2O[C@@H]1CN(C)Cc1ccc(Oc2ccccc2)cc1	-74	81*	x
C[C@H]1CN([C@@H](C)CO)C(=O)Cc2cc(NC(=O)CCC(F)(F)F)ccc2O[C@@H]1CN(C)Cc1ccc(-c2ccccc2)cc1	-53	60*	x
[O-]/[N+](=N\OCCBr)N1CCCC1	x	x	-1
O=C(CCCCCC(=O)Nc1ccccc1O)N/N=C/c1ccc(N2CCCC2)cc1	x	x	0
CC(C)NC(=O)Nc1ccc2c(c1)CC(=O)N([C@H](C)CO)C[C@H](C)[C@H](CN(C)Cc1ccc(-c3ccccc3)cc1)O2	-21	67*	0
O=C(NO)c1cccc(C(=O)N/N=C/c2ccccn2)c1	3	-12	0
C[C@H](CO)N1C[C@H](C)[C@@H](CN(C)Cc2ccc(C(=O)Nc3ccccc3N)cc2)Oc2c(NS(=O)(=O)c3ccc(Cl)cc3)cccc2C1=O	-15	49	x
OCC1CC(c2ccccc2)=NO1 (stereo unspecified)	x	x	-1
SMILES	INS-1E ATP HTS	T cruzi intra	A1 apoptosis 2
C[C@H](CO)N1C[C@H](C)[C@@H](CN(C)S(=O)(=O)c2ccc(Oc3ccccc3)cc2)OCc2cnnn2CCCC1=O	x	73*	0
COc1cccc(S(=O)(=O)N(C)C[C@@H]2Oc3ncc(C#CCN(C)C)cc3C(=O)N([C@H](C)CO)C[C@@H]2C)c1	2	15	0
COc1cc2c(cc1OC)CN(C(=O)[C@@H]1[C@H]3C(=O)O[C@H](c4ccccc4)[C@H](c4ccccc4)N3[C@H](c3ccc(O)cc3)[C@@]13C(=O)Nc1ccc(C#CC4=CCCCC4)cc13)CC2	x	x	1
O=C(O)CCCCCCC(=O)N/N=C/c1ccc([N+](=O)[O-])s1	-6	32	-2
Cc1noc(C)c1S(=O)(=O)N(C)C[C@H]1Oc2ccc(NS(=O)(=O)c3ccc(F)cc3)cc2CC(=O)N([C@@H](C)CO)C[C@H]1C	3	2	-1
O=C(CCCCCC(=O)N/N=C/c1cccs1)NO	x	x	1
C[C@H]1CN([C@@H](C)CO)C(=O)c2cc(NS(=O)(=O)c3cccs3)ccc2O[C@@H]1CN(C)Cc1ccc(C(F)(F)F)cc1	x	x	0
COc1ccc(NC(=O)N(C)C[C@@H]2Oc3ncc(C#CC(C)(C)O)cc3C(=O)N([C@H](C)CO)C[C@@H]2C)cc1	x	-5	-1
C[C@H](CO)N1C[C@H](C)[C@H](CN(C)Cc2ccc3c(c2)OCO3)Oc2c(NC(=O)c3nc4ccccc4s3)cccc2C1=O	-22	77*	0
C[C@@H]1CN([C@@H](C)CO)C(=O)c2cccc(NC(=O)CCCCCC(=O)Nc3ccccc3N)c2O[C@H]1CN(C)Cc1ccc(Cl)c(Cl)c1	7	80*	x
O=C(N/N=C/c1nccs1)c1ccccn1	-87	-25	-1
Cc1noc(C)c1S(=O)(=O)N(C)C[C@@H]1Oc2ccc(NS(C)(=O)=O)cc2CC(=O)N([C@H](C)CO)C[C@@H]1C	-4	-10	0
COC(=O)CCCCCCC(=O)N/N=C/c1c(F)c(F)c(F)c(F)c1F	17	-11	x
COc1ccc(S(=O)(=O)Nc2ccc3c(c2)CC(=O)N([C@H](C)CO)C[C@@H](C)[C@H](CN(C)Cc2ccncc2)O3)cc1	2	-9	x
C[C@@H]1CN([C@H](C)CO)C(=O)Cc2cc(NC(=O)Cc3cn(C)c4ccccc34)ccc2O[C@@H]1CN(C)Cc1ccccc1	-21	52	x
O=C(N/N=C/c1cc(Br)cc(Br)c1O)c1ccccn1	-42	78*	x
